We go through twelve molecules from ChEMBL document CHEMBL1123632, “Cardiotonic agents. 7. Inhibition of separated forms of cyclic nucleotide phosphodiesterase from guinea pig cardiac muscle by 4,5-dihydro-6-[4-(1H-imidazol-1-yl)phenyl]-3(2H)-pyridazinones and related compounds. Structure-activity relationships and correlation with in vivo positive inotropic …” (J Med Chem, 1987).

Where “and” joins values, the source holds several entries; their conditions need not be identical. Identical values can stand only once.

Test [1] addresses T1, Phosphodiesterase 3 (Homo sapiens, UniProt Q14432+Q13370). Briefly: Inhibition of cAMP PDE III enzyme in guinea pig at 1E-4M concentration. The conditions noted are these: Cavia porcellus; target entry is the homologue from another species. In kind it is protein assay.
In test [2] the target is T2, cGMP-dependent 3',5'-cyclic phosphodiesterase (Homo sapiens, UniProt O00408). Description: Inhibition of cGMP PDE II enzyme in guinea pig at 1E-4M concentration. The conditions noted are these: Cavia porcellus; target entry is the homologue from another species.
The target of test [3] is T3, Phosphodiesterase 1 (Homo sapiens, UniProt P54750+Q01064+Q14123). Description: Inhibition of cAMP PDE I enzyme in guinea pig at 1E-4M concentration. It counts as protein assay. The conditions noted are these: Cavia porcellus; target entry is the homologue from another species.
Test [4] addresses T2, cGMP-dependent 3',5'-cyclic phosphodiesterase. Description: Inhibition of cAMP PDE II enzyme in guinea pig at 1E-5M concentration. The conditions noted are these: Cavia porcellus; target entry is the homologue from another species.
Test [5] concerns the target T1, Phosphodiesterase 3. Description: Inhibition of cAMP PDE III enzyme in guinea pig at 1E-5M concentration. It counts as protein assay. Particulars: Cavia porcellus; target entry is the homologue from another species.
Test [6] deals with T3, Phosphodiesterase 1. Briefly: Inhibition of cAMP PDE I enzyme in guinea pig at 1E-5M concentration. In kind it is protein assay. The conditions noted are these: Cavia porcellus; target entry is the homologue from another species.
Test [7] has as its target T2, cGMP-dependent 3',5'-cyclic phosphodiesterase. Description: Inhibition of cGMP PDE II enzyme in guinea pig at 1E-5M concentration. The conditions noted are these: Cavia porcellus; target entry is the homologue from another species.
The target in test [8] is T3, Phosphodiesterase 1. Description: Inhibition of cGMP PDE I enzyme in guinea pig at 1E-5M concentration. In kind it is protein assay. Particulars: Cavia porcellus; target entry is the homologue from another species.
For the next test, the system named is PDE II (Cavia porcellus). Briefly: Inhibition of cAMP PDE II enzyme in guinea pig at 1E-4M concentration.
In test [9] the target is T3, Phosphodiesterase 1. Briefly: Inhibition of cGMP PDE I enzyme in guinea pig at 1E-4M concentration. In kind it is protein assay. The conditions noted are these: Cavia porcellus; target entry is the homologue from another species.
Test [10] concerns the target T2, cGMP-dependent 3',5'-cyclic phosphodiesterase. Briefly: Inhibitory concentration against cAMP PDE II enzyme in guinea pig. On the set-up: species or system Cavia porcellus. Particulars: target entry is the homologue from another species.
The target of test [11] is T1, Phosphodiesterase 3. Description: Inhibitory concentration against cAMP PDE III enzyme in guinea pig. It counts as protein assay, Cavia porcellus. The conditions noted are these: target entry is the homologue from another species.
A short description of test [12]: Ratio of IC50 values for PDE III and PDE I.
Test [13] addresses PDE I (Cavia porcellus). Briefly: Inhibitory concentration against cAMP PDE I enzyme in guinea pig.
The target in test [14] is PDE I (Cavia porcellus). Description: Inhibitory concentration against cGMP PDE I enzyme in guinea pig.
The species named for a further test is Canis familiaris. Description: Effective dose required to increase myocardial contractility in dog. The conditions noted are these: Canis lupus familiaris, Myocardium. In kind it is functional. The gist of the method: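 Anesthetized mongrel dogs (either sex): pentobarbital 35 mg/kg iv, then 5 mg kg⁻¹ h⁻¹ infusion. After 30-min control, compound in saline or dilute HCl/NaOH diluted with saline given iv over 1 min, cumulative half-log doses (typically four to six), 10–30 min apart.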

In test [15] the target is T2, cGMP-dependent 3',5'-cyclic phosphodiesterase. Description: Inhibitory concentration against cGMP PDE II enzyme in guinea pig. Particulars: target entry is the homologue from another species. On the set-up: species or system Cavia porcellus.
The nature of test [16]: Ratio of IC50 values for PDE III and PDE II.
In test [17] the target is T2, cGMP-dependent 3',5'-cyclic phosphodiesterase. Briefly: Inhibition of cAMP PDE II enzyme in guinea pig at 1E-4M. Particulars: Cavia porcellus; target entry is the homologue from another species.
In test [18] the target is T3, Phosphodiesterase 1. Briefly: Inhibition of cAMP PDE I enzyme in guinea pig at 1E-4M. The conditions noted are these: Cavia porcellus; target entry is the homologue from another species. In kind it is protein assay.
For test [19], the target named is T3, Phosphodiesterase 1. Description: Inhibition of cGMP PDE I enzyme in guinea pig at 1E-4M. The conditions noted are these: Cavia porcellus; target entry is the homologue from another species. In kind it is protein assay.
The target of test [20] is T2, cGMP-dependent 3',5'-cyclic phosphodiesterase. Briefly: Inhibition of cGMP PDE II enzyme in guinea pig at 1E-4M. Particulars: Cavia porcellus; target entry is the homologue from another species.
Test [21] has as its target T3, Phosphodiesterase 1. Description: Inhibitory concentration against cGMP PDE I enzyme in guinea pig. In kind it is protein assay, Cavia porcellus. The conditions noted are these: target entry is the homologue from another species.
For test [22], the target named is T3, Phosphodiesterase 1. Description: Inhibitory concentration against cAMP PDE I enzyme in guinea pig. The conditions noted are these: target entry is the homologue from another species. In kind it is protein assay, Cavia porcellus.

T2 sequence (O00408 whole entry): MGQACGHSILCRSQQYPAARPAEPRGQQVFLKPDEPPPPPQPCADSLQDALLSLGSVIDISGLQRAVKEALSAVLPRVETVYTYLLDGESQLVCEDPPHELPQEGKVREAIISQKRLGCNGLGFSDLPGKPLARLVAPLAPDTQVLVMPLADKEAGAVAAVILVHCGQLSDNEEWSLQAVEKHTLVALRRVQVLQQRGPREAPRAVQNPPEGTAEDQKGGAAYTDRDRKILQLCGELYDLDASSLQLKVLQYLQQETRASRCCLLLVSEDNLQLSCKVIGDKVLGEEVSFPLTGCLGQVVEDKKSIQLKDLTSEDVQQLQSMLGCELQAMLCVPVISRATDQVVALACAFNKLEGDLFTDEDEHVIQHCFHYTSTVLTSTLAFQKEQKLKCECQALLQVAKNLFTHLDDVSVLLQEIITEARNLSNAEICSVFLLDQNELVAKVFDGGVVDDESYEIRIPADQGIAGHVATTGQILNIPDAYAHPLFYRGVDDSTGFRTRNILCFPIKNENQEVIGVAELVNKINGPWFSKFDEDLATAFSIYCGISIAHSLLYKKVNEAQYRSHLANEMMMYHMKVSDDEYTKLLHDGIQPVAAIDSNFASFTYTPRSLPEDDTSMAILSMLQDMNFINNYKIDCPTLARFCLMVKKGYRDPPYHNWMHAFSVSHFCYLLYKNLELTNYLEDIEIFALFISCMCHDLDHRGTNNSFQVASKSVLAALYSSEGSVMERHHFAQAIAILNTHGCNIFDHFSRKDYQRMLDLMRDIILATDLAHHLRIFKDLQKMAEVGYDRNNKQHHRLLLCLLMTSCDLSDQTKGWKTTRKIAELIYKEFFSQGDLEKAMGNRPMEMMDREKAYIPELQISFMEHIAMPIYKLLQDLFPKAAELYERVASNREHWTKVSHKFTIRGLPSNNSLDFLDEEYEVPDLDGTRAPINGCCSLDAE

Consider `O=C1CCC(c2ccc(NC3=NCCO3)cc2)=NN1`, for which the inhibition (as a rule, how much of the control response was suppressed) against Phosphodiesterase 3 [1] came to 68%; in [2] it was 31%; against Phosphodiesterase 1 [3], 26%; in test [4], 9%; on Phosphodiesterase 3 [5], 54%; on Phosphodiesterase 1 [6] it was 3%. Further, the inhibition came to 4% in test [7], 6% on Phosphodiesterase 1 [8], 36% in the test with PDE II (Cavia porcellus) and 12% on Phosphodiesterase 1 [9].

In the case of `O=C1CCC(c2cccc(-n3ccnc3)c2)=NN1`, the inhibition against Phosphodiesterase 3 [1] was 65%; in test [2], 28%; against Phosphodiesterase 1 [3] it was 9%; in [4], 10%; on Phosphodiesterase 3 [5], 28%; against Phosphodiesterase 1 [6], 6%. Besides, the inhibition in test [7] is 10%; on Phosphodiesterase 1 [8] it was 3%; in the test with PDE II (Cavia porcellus) it was 21%; against Phosphodiesterase 1 [9] it was 8%. In addition, the IC50 (as a rule, the concentration at which inhibition is half-maximal) is 330 µM in test [10]; 40 µM against Phosphodiesterase 3 [11]; 930 µM against PDE I (Cavia porcellus) [13]; more than 1000 µM against PDE I (Cavia porcellus) [14]; 340 µM in [15]. Also, the Ratio in test [12] came to 43; in test [16] it was 121. The ED50 (as a rule, the dose at which the effect has come halfway, by size or by number of responders) in the test filed under Canis familiaris worked out at 0.3 mg/kg.

`CC1CC(O)=NN=C1c1ccc(-n2ccnc2)cc1` (configuration not stated) [CI-930]: the inhibition amounted to 5% in test [4]; 69% against Phosphodiesterase 3 [5]; 3% at Phosphodiesterase 1 [6]; 18% in test [17]; 7% in [7]; 9% on Phosphodiesterase 1 [18]. Further, the figures for the inhibition (on Phosphodiesterase 1 [8]; at Phosphodiesterase 1 [19]; in [20]) were 9%, 12% and 23%, respectively. Also, the ED50 in the test filed under Canis familiaris is 0.013 mg/kg.

As for `Nc1cc(-c2ccncc2)c[nH]c1=O` [INAMRINONE], the IC50 in test [10] was 720 µM and 580 µM; at Phosphodiesterase 1 [21] it was more than 1000 µM; against Phosphodiesterase 1 [22], more than 1000 µM.

In the case of `CN1N=C(c2ccc(-n3ccnc3)cc2)CCC1=O`, the inhibition on Phosphodiesterase 3 [1] was 47%; in test [2], 32%; at Phosphodiesterase 1 [3], 22%; in test [4] it was 5%; against Phosphodiesterase 3 [5] it was 13%; on Phosphodiesterase 1 [6], 1%. The inhibition in test [7] came to 1%; at Phosphodiesterase 1 [8], 3%; with PDE II (Cavia porcellus) it was 33%; on Phosphodiesterase 1 [9] it was 26%. Further, the IC50 is 370 µM in [10]; 110 µM against Phosphodiesterase 3 [11]; more than 1000 µM at PDE I (Cavia porcellus) [13]; more than 1000 µM against PDE I (Cavia porcellus) [14]; 280 µM in [15]. Besides, the ED50 in the test listed under Canis familiaris was 1 mg/kg. The Ratio in [16] was determined as 297.

Consider `O=C1CCC(c2ccc(-n3cncn3)cc2)=NN1`, for which the inhibition worked out at 51% against Phosphodiesterase 3 [1]; 6% in [4]; 33% against Phosphodiesterase 3 [5]; 7% against Phosphodiesterase 1 [6]; 7% in test [7]; 6% against Phosphodiesterase 1 [8]. In addition, the inhibition in the test with PDE II (Cavia porcellus) worked out at 20%; in test [20] it was 24%.

For `Oc1ccc(-c2ccc(-n3ccnc3)cc2)nn1`, the inhibition is 80% against Phosphodiesterase 3 [1]; 27% in test [2]; 17% against Phosphodiesterase 1 [3]; 56% at Phosphodiesterase 3 [5]; 4% against Phosphodiesterase 1 [6]; 11% in [7]. In addition, the figures for the inhibition at Phosphodiesterase 1 [8] and at Phosphodiesterase 1 [9] were 6% and 15%, respectively. Besides, the IC50 came out at 7.2 µM at Phosphodiesterase 3 [11], 580 µM against Phosphodiesterase 1 [21] and 660 µM against Phosphodiesterase 1 [22]. In the test listed under Canis familiaris, the ED50 amounted to 0.11 mg/kg.

Consider `CCC1CC(=O)NN=C1c1ccc(-n2ccnc2)cc1` (configuration not stated), for which the inhibition at Phosphodiesterase 3 [1] came to 54%; in test [2], 40%; on Phosphodiesterase 1 [3] it was 2%; in [4], 5%; at Phosphodiesterase 3 [5], 18%; against Phosphodiesterase 1 [6] it was 1%. The inhibition in test [7] amounted to 13%; against Phosphodiesterase 1 [8] it was 1%; in the test with PDE II (Cavia porcellus), 35%; against Phosphodiesterase 1 [9], 8%. The IC50 in [10] is 100 µM; against Phosphodiesterase 3 [11], 74 µM; against PDE I (Cavia porcellus) [13], more than 1000 µM; against PDE I (Cavia porcellus) [14] it was more than 1000 µM; in [15], 71 µM. Also, the ED50 in the test filed under Canis familiaris was determined as 1 mg/kg. Further, in test [16], the Ratio came to 740.

As to `O=C1CCC(c2ccc(-n3ccnc3)cc2)=NN1Cc1ccccc1`, the inhibition at Phosphodiesterase 3 [1] stood at 79%; in [2] it was 70%; at Phosphodiesterase 1 [3], 39%; in test [4] it was 22%; at Phosphodiesterase 3 [5], 47%; against Phosphodiesterase 1 [6] it was 1%. Also, the inhibition in [7] was 18%; against Phosphodiesterase 1 [8] it was 13%; in the test with PDE II (Cavia porcellus) it was 70%; against Phosphodiesterase 1 [9], 33%.

`O=C1CCC(c2ccc(-n3cnc4ccccc43)cc2)=NN1`: the inhibition at Phosphodiesterase 3 [1] came out at 88%; in test [2] it was 70%; against Phosphodiesterase 1 [3], 25%; in test [4] it was 24%; at Phosphodiesterase 3 [5] it was 66%; at Phosphodiesterase 1 [6], 9%. The inhibition in test [7] worked out at 24%; on Phosphodiesterase 1 [8] it was 9%; in the test on PDE II (Cavia porcellus) it was 67%; on Phosphodiesterase 1 [9], 36%. Moreover, the IC50 in test [10] stood at 42 µM; at Phosphodiesterase 3 [11] it was 1.2 µM; on PDE I (Cavia porcellus) [13], 280 µM; against PDE I (Cavia porcellus) [14] it was 220 µM; in test [15], 34 µM. In addition, the Ratio in test [12] is 4.3; in test [16], 28.5. For the same molecule, it took a dose of 0.1 mg/kg to reach the 50% effect level in the test listed under Canis familiaris (ED50).

Regarding `CC1CC(=O)NN=C1c1ccc(-n2cnc3c2CCCC3)cc1` (configuration not stated) [TETRAHYDROBENXIMIDAZOLE], the inhibition is 90% against Phosphodiesterase 3 [1]; 68% in [2]; 57% against Phosphodiesterase 1 [3]; 21% in test [4]; 64% on Phosphodiesterase 3 [5]; 13% at Phosphodiesterase 1 [6]. The inhibition in [7] turned out to be 21%; at Phosphodiesterase 1 [8] it was 17%; in the test on PDE II (Cavia porcellus), 65%; against Phosphodiesterase 1 [9], 54%. Further, the IC50 in test [10] turned out to be 46 µM; at Phosphodiesterase 3 [11], 0.15 µM; against PDE I (Cavia porcellus) [13], 75 µM; against PDE I (Cavia porcellus) [14], 85 µM; in [15] it was 43 µM. The figures for the Ratio in test [12] and in test [16] were 2 and 3.2, respectively. In the test filed under Canis familiaris, this molecule displayed an ED50 of 0.025 mg/kg.

For the molecule `O=C1CCC(c2ccc(-n3ccnc3)cc2)=NN1` [IMAZODAN], the inhibition on Phosphodiesterase 3 [1] came to 76%; against Phosphodiesterase 1 [3], 8%; in [4] it was 4%; on Phosphodiesterase 3 [5], 57%; at Phosphodiesterase 1 [6] it was 3%; in test [17], 17%. In addition, the inhibition in test [7] is 7%; against Phosphodiesterase 1 [8], 3%; against Phosphodiesterase 1 [9] it was 10%; in test [20], 20%. This molecule showed an ED50 in the test listed under Canis familiaris of 0.045 mg/kg.
